ChEMBL document CHEMBL2057169, “Discovery of novel tricyclic compounds as squalene synthase inhibitors” (Bioorg Med Chem, 2012)

Experiments:
marmosets [1] = assay: Lipid lowering effect in marmosets assessed as reduction in plasma total cholesterol level at 100 mg/kg, po administered once daily for 7 days; assay type: functional; details: Callitrichinae sp., in Callithrix jacchus, 168 h
Outline: (§1)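 Common marmosets, n = 8 per group, matched for body weight and plasma lipids. They were dosed orally at 100 mg/kg in 0.5% methylcellulose (5 ml/kg) once daily for 7 days. Nonfasted blood was drawn before dosing and the morning after the last dose. HDL was precipitated, then its cholesterol assayed enzymatically; non-HDL = total minus HDL cholesterol. Change was expressed relative to pre-values.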

marmosets [2] = assay: Lipid lowering effect in marmosets assessed as reduction in plasma non HDL-cholesterol level at 100 mg/kg, po administered once daily for 7 days; assay type: functional; details: Callitrichinae sp., in Callithrix jacchus, 168 h; outline: as §1
Rattus norvegicus = assay: Inhibition of cholesterol synthesis in Wistar rat liver assessed as reduction of [14C]-cholesterol level at 3 mg/kg, po administered as single dose measured after 1 hr by liquid scintillation counting; assay type: functional
Outline: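 Male Wistar rats, 6 weeks old, n = 4-6, dosed orally at 3 mg/kg in 0.5% methylcellulose, with equimolar NaOH or NaHCO3 added; vehicle-only controls. At 1 h, [14C]mevalonic acid (5 µCi/5 ml/kg) was given ip, and rats were killed 1 h later.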

marmosets [3] = assay: Lipid lowering effect in marmosets assessed as reduction in plasma triglyceride level at 100 mg/kg, po administered once daily for 7 days; assay type: functional; details: Callitrichinae sp., in Callithrix jacchus, 168 h; outline: as §1
Hepatocyte = assay: Inhibition of cholesterol synthesis in rat hepatocytes assessed as formation of cholesterol using [14C]mevalonolactone as substrate after 1 hr by radioactivity assay; assay type: functional, cell-based
Outline: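 Rat hepatocytes isolated by two-step portal-vein perfusion (EGTA buffer, then 0.05% collagenase). Cells were kept if viability was over 80% by trypan blue and seeded at 10^6 cells/well in DMEM with 10% LPDS. Next day they got 5% LPDS medium with inhibitor at 0–3000 nM for 1 h at 37 °C, then [14C]mevalonolactone for 1 h. Lysates were saponified, [14C]cholesterol corrected by [3H]cholesterol recovery and BCA protein, and % inhibition taken versus 0 nM wells. Triplicate wells; three experiments.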

marmosets [4] = assay: Lipid lowering effect in marmosets assessed as reduction in plasma HDL-cholesterol level at 100 mg/kg, po administered once daily for 7 days; assay type: functional; details: Callitrichinae sp., in Callithrix jacchus, 168 h; outline: as §1
Squalene synthase = target: T1, Squalene synthase (Rattus norvegicus, UniProt Q02769); assay: Inhibition of squalene synthase in rat hepatic cells; assay type: cell-based
T1 sequence (Q02769 whole entry): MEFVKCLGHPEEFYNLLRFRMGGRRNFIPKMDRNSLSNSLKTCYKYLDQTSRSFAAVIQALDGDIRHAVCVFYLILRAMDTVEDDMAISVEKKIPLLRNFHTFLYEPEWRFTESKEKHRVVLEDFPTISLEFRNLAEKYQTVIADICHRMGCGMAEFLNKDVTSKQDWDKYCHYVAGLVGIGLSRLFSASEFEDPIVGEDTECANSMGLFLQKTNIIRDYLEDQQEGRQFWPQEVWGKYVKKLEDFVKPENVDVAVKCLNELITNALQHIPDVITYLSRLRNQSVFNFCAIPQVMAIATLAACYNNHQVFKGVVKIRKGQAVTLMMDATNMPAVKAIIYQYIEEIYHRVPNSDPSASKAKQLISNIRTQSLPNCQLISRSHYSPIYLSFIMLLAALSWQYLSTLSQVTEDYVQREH

Work on `COc1cccc([C@H]2O[C@H](CCn3nnc(CC(=O)O)n3)c3cccn3-c3ccc(Cl)cc32)c1OC` yielded an inhibition in vivo at 100 mg/kg (marmosets [1]) of 14%, an inhibition in vivo at 100 mg/kg (marmosets [2]) of 21% and an inhibition in vivo at 3 mg/kg (Rattus norvegicus) of 86%. For the same compound, the inhibition in vivo at 100 mg/kg (marmosets [3]) was 12%, the IC50 (Hepatocyte) was 36 nM and the inhibition in vivo at 100 mg/kg (marmosets [4]) was 6%. For the same compound, the IC50 (Squalene synthase) was 1.1 nM.
